Active and inactive are the calls of the source. The rule behind the calls is not given here.
Columns and labels:
[1] = tested on: Candida albicans; test: Antimicrobial activity against Candida albicans ATCC 14053 assessed as growth inhibition after 24 hr by broth microdilution method; assay type: functional
Method in brief: (§1)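 Broth microdilution. Oils prepared as […] in DMSO and diluted in the plates to 3.5–900 µL/mL. Inoculum 5×10^5 cfu/mL, checked by plating on PDA. Incubated aerobically for 24 h at 37 °C (C. albicans at 30 °C). MIC taken as the first well, in ascending order, with no pellet or turbidity. MBC (99.9% kill) from 25 µL subcultured on PDA overnight at 37 °C. Three repeats.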

[2] = tested on: Fusarium graminearum; test: Antifungal activity against Fusarium graminearum assessed as mycelial growth inhibition after 4 to 12 days; assay type: functional, organism-based
Method in brief: (§2)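 Mycelial fragments (6 mm diameter, from 10-day cultures) were seeded on PDA in Petri dishes. Essential oil was added at 450 and 900 µL/mL, and plates were sealed and incubated in the dark at 22 °C. Controls received distilled water instead of oil. Mean diametric colony growth was read at 4, 8 and 12 days. Inhibition % = 100(C − T)/C, where C is the control diameter and T the oil-treated diameter.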

[3] = tested on: Pseudomonas aeruginosa; test: Antimicrobial activity against Pseudomonas aeruginosa ATCC 9027 assessed as growth inhibition after 24 hr by broth microdilution method; assay type: functional; method in brief: as §1
[4] = tested on: Fusarium culmorum; test: Antifungal activity against Fusarium culmorum assessed as mycelial growth inhibition after 4 to 12 days; assay type: functional, organism-based
Method in brief: (§3)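 Mycelial plugs (6 mm, 10-day-old cultures) inoculated on PDA in Petri dishes; essential oil added at 450 and 900 µL/mL; dishes sealed with Parafilm and held in the dark at 22 °C. Control: PDA plus distilled water. Mean colony diameter measured at 4, 8 and 12 days; inhibition I = 100(C − T)/C. Plates without growth were transferred to plain PDA for 48 h to tell fungistatic from fungicidal.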

[5] = tested on: Staphylococcus aureus; test: Antimicrobial activity against Staphylococcus aureus ATCC 6538 assessed as growth inhibition after 24 hr by broth microdilution method; assay type: functional; method in brief: as §1
[6] = tested on: Staphylococcus epidermidis; test: Antimicrobial activity against Staphylococcus epidermidis ATCC 12228 assessed as growth inhibition after 24 hr by broth microdilution method; assay type: functional; method in brief: as §1
[7] = tested on: Escherichia coli; test: Antimicrobial activity against Escherichia coli ATCC 8739 assessed as growth inhibition after 24 hr by broth microdilution method; assay type: functional; method in brief: as §1
[8] = tested on: Botrytis cinerea; test: Antifungal activity against Botryotinia fuckeliana assessed as mycelial growth inhibition after 4 to 12 days; assay type: functional, organism-based; method in brief: as §3
[9] = tested on: Fusarium graminearum; test: Induction of growth of Fusarium graminearum after 4 to 12 days; assay type: organism-based; details: in vivo; method in brief: as §2
[10] = tested on: Fusarium oxysporum f. sp. lycopersici; test: Antifungal activity against Fusarium oxysporum f. sp. lycopersici assessed as mycelial growth inhibition after 4 to 12 days; assay type: functional, organism-based; method in brief: as §3
[11] = tested on: Rhizoctonia solani; test: Antifungal activity against Rhizoctonia solani assessed as mycelial growth inhibition after 4 to 12 days; assay type: functional, organism-based; method in brief: as §3

| SMILES | MIC [1] [uL/ml] | growth inhibition (GI) [2] | MIC [3] [uL/ml] | growth inhibition (GI) [4] | MIC [5] [uL/ml] | MIC [6] [uL/ml] | MIC [7] [uL/ml] | growth inhibition (GI) [8] | Activity [9] | growth inhibition (GI) [10] | growth inhibition (GI) [11] |
| --- | --- | --- | --- | --- | --- | --- | --- | --- | --- | --- | --- |
| C=C1[C@@H]2CC[C@@H](C2)C1(C)C [(-)-CAMPHENE] | >900 | inactive | >900 | inactive | >900 | >900 | >900 | inactive | Toxic | inactive | inactive |
| CC1(C)C2CCC1(C)C(O)C2 (stereo not given) [BORNEOL] | >900 | inactive | >900 | inactive | >900 | >900 | >900 | inactive | Toxic | inactive | inactive |
| CC12CCC(CC1=O)C2(C)C (stereo not given) [CAMPHOR] | >900 | inactive | >900 | inactive | >900 | >900 | >900 | inactive | Toxic | inactive | inactive |
| CC1=CC(=O)[C@@H]2C[C@H]1C2(C)C [VERBENONE] | >900 | inactive | >900 | inactive | >900 | >900 | >900 | inactive | Toxic | inactive | inactive |
| CC1=CCC2CC1C2(C)C (stereo not drawn) [ALPHA-PINENE] | >900 | inactive | >900 | inactive | >900 | >900 | >900 | inactive | Toxic | inactive | inactive |

Reference: ChEMBL document CHEMBL3045403, “chemical composition, plant genetic differences, antimicrobial and antifungal activity investigation of the essential oil of Rosmarinus officinalis L” (J Agric Food Chem, 2004)
